Drawing on ChEMBL document CHEMBL3098087, “Synthesis and evaluation of (-)- and (+)-[¹¹C]galanthamine as PET tracers for cerebral acetylcholinesterase imaging” (Bioorg Med Chem, 2014), this text covers Drug uptake for 2 molecules.

In data set [1] the test system is Brain. Briefly: Biodistribution in ddY mouse brain at 3.7 MBq, iv after 10 mins by gamma counting. Type of data set: ADME, organism-based. The settings on record: in vivo. In short, it runs like this: (§1)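 ddY male mice, seven weeks old, 20–25 g, received 3.7 MBq of tracer. Five animals per time point, up to 60 min, were killed by exsanguination. Blood and brain, or striatum and cerebellum, were excised, weighed and gamma-counted. Uptake is expressed as %ID/g of tissue.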

Data set [2] relates to Cerebellum. Briefly: Biodistribution in ddY mouse cerebellum at 3.7 MBq, iv after 30 mins by gamma counting. Type of data set: ADME, organism-based. The settings on record: in vivo, 0.5 h. The method, boiled down: as §1
Data set [3] concerns Striatum. Briefly: Biodistribution in ddY mouse striatum at 3.7 MBq, iv after 30 mins by gamma counting. Type of data set: ADME, organism-based. The settings on record: in vivo, 0.5 h. In short, it runs like this:
as §1

In data set [4] the test system is Striatum. Briefly: Drug uptake in Wistar rat striatum at 2.2 […]/200 uL after 30 mins by autoradiography analysis. Type of data set: ADME, tissue-based. The settings on record: in vitro, 0.5 h. The method, boiled down: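 Coronal brain sections (20 µm) from male Wistar rats were thaw-mounted on silane-coated slides. Sections were incubated with tracer in binding buffer for 30 min at 4°C, then washed with ice-cold buffer and water. They were exposed to imaging plates for 6 h alongside calibrated 11C standards.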

The test system of data set [5] is Striatum. The data set can be described thus: Drug uptake in Wistar rat striatum at 10 mM after 30 mins by autoradiography analysis counting in presence of donepezil. In kind it is ADME, tissue-based. The settings on record: 0.5 h, 10000 µM.
Data set [6] deals with Brain. The data set can be described thus: Biodistribution in ddY mouse brain at 74 MBq, iv after 10 to 30 mins by PET analysis. The settings on record: in vivo.
Data set [7] concerns Striatum. The data set can be described thus: Biodistribution in ddY mouse striatum at 3.7 MBq, iv by gamma counting in presence of donepezil. The settings on record: in vivo.

Structures are written as SMILES.

Consider `COc1ccc2c3c1O[C@@H]1C[C@H](O)C=C[C@]31CCN([11CH3])C2`, for which the Drug uptake in data set [1] is 2.1 % ID/g; in data set [2], 1.5 % ID/g; in data set [3], 1.5 % ID/g.

On to `COc1ccc2c3c1O[C@H]1C[C@@H](O)C=C[C@@]31CCN([11CH3])C2`, for which the Drug uptake entry in data set [4] is reported as “Active”; in data set [5], “Not Active”; in data set [1] it was 2.1 % ID/g; in data set [6] it was “Active”; in data set [2] it was 1.7 % ID/g; in data set [7] it was 1.3 % ID/g. The Drug uptake in data set [3] is reported as 2.1 % ID/g.
